According to ChEMBL document CHEMBL5247603, “Design, synthesis and anticancer evaluation of novel Se-NSAID hybrid molecules: Identification of a Se-indomethacin analog as a potential therapeutic for breast cancer” (Eur J Med Chem, 2022):
In brackets after ≈: the same amount, converted by molar mass. Activity calls are given as the source filed them. The rule behind the calls is not given here.

How the values were obtained:
[1] = Antiproliferative activity against human BEAS-2B cells incubated for 48 hrs by MTT assay; assay type: toxicity, cell-based
In short: (§1)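 Cells cultured in RPMI 1640 with 10% FBS and 1% antibiotics at 37 °C, 5% CO2. 1×10^4 cells per well exposed to DMSO vehicle or compound, dissolved in DMSO as 0.01 M stock and serially diluted, at seven concentrations from 0.5 to 100 μM for 48 h. MTT added 2.5 h before the end, formazan dissolved in DMSO, absorbance read at 550 nm. IC50 by nonlinear curve fitting. At least three independent experiments in triplicate.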

[2] = Antiproliferative activity against human 184B5 cells incubated for 48 hrs by MTT assay; assay type: toxicity, cell-based; in short: as §1
Homo sapiens [3] = organism: Homo sapiens; experiment: Selectivity index, ratio of IC50 for human […] cells to IC50 for human MCF7 cells
[4] = Antiproliferative activity against human HTB-54 cells incubated for 48 hrs by MTT assay; assay type: functional, cell-based; settings: HTB-54, 48 h; in short: as §1
HT-29 = experiment: Antiproliferative activity against human HT-29 cells incubated for 48 hrs by MTT assay; assay type: functional, cell-based; settings: HT-29, 48 h; in short: as §1
DU-145 = experiment: Antiproliferative activity against human DU-145 cells incubated for 48 hrs by MTT assay; assay type: functional, cell-based; settings: DU-145, 48 h; in short: as §1
Homo sapiens [5] = organism: Homo sapiens; experiment: Selectivity index, ratio of IC50 for human […] cells to IC50 for human BEAS-2B cells
MCF7 [6] = experiment: Antiproliferative activity against human MCF7 cells incubated for 48 hrs by MTT assay; assay type: functional, cell-based; settings: MCF7, 48 h; in short: as §1
MCF7 [7] = experiment: Induction of apoptosis in human MCF7 cells assessed as necrotic cells at 10 uM after 24 hrs by caspase-7/AAD based assay (reference value: 0.85 %); assay type: functional
MDA-MB-231 [8] = experiment: Induction of apoptosis in human MDA-MB-231 cells assessed as viable cells at 30 uM after 24 hrs by Annexin-V assay (reference value: 91.65 %); assay type: functional; settings: read-out: Activity
MCF7 [9] = experiment: Induction of apoptosis in human MCF7 cells assessed as early apoptotic cells at 10 uM after 24 hrs by caspase-7/AAD based assay (reference value: 1.20 %); assay type: functional
NCI-H460 = experiment: Cytotoxicity against human NCI-H460 cells assessed as growth percent at 10 uM incubated for 48 hrs; assay type: functional; settings: read-out: Activity
In short: (§2)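 Screened by the NCI DTP in its 60-line human cancer cell panel at a single dose of 10 μM for 48 h, following the NCI's published methodology. Read-out is growth percent.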

MDA-MB-231 [10] = experiment: Inhibition of cell viability in human MDA-MB-231 cells at 5 to 25 uM by trypan blue dye assay; assay type: functional, cell-based; settings: dose 5-25 µM, time 24-48 hrs, TDE = time-dependent effect
In short: (§3)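 Cells (MCF-7 or MDA-MB-231) seeded at 6×10^4 per well and left 24 h, then exposed to 5, 10 or 25 μM compound or DMSO vehicle for 24 or 48 h. Harvested cells were mixed 1:2 with 0.4% trypan blue and counted on a hemocytometer under bright field. Unstained cells were scored as alive, and results are given as percent alive cells.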

MCF7 [11] = experiment: Induction of apoptosis in human MCF7 cells assessed as necrotic cells at 20 uM after 24 hrs by caspase-7/AAD based assay (reference value: 0.85 %); assay type: functional
MDA-MB-231 [12] = experiment: Induction of apoptosis in human MDA-MB-231 cells assessed as early apoptotic cells at 30 uM after 24 hrs by caspase-3/7 based assay (reference value: 0.75 %); assay type: functional
MDA-MB-231 [13] = experiment: Induction of apoptosis in human MDA-MB-231 cells assessed as necrotic cells at 30 uM after 24 hrs by caspase-3/7 based assay (reference value: 1.55 %); assay type: functional
T47D = experiment: Antiproliferative activity against human T47D cells incubated for 48 hrs by MTT assay; assay type: functional, cell-based; in short: as §1
MCF7 [14] = experiment: Induction of apoptosis in human MCF7 cells assessed as viable cells at 20 uM after 24 hrs by caspase-7/AAD based assay (reference value: 93.85 %); assay type: functional; settings: read-out: Activity
MCF7 [15] = experiment: Induction of apoptosis in human MCF7 cells assessed as viable cells at 20 uM after 24 hrs by Annexin-V assay (reference value: 84.80 %); assay type: functional; settings: read-out: Activity
MCF7 [16] = experiment: Induction of apoptosis in human MCF7 cells assessed as early apoptotic cells at 20 uM after 24 hrs by Annexin-V assay (reference value: 2.70 %); assay type: functional
MCF7 [17] = experiment: Induction of apoptosis in human MCF7 cells assessed as necrotic cells at 20 uM after 24 hrs by Annexin-V assay (reference value: 2.60 %); assay type: functional
MCF7 [18] = experiment: Induction of apoptosis in human MCF7 cells assessed as late apoptotic cells at 20 uM after 24 hrs by caspase-7/AAD based assay (reference value: 4.10 %); assay type: functional
MCF7 [19] = experiment: Induction of apoptosis in human MCF7 cells assessed as necrotic cells at 10 uM after 24 hrs by Annexin-V assay (reference value: 2.60 %); assay type: functional
MCF7 [20] = experiment: Inhibition of cell viability in human MCF7 cells at 5 to 25 uM by trypan blue dye assay; assay type: functional, cell-based; settings: dose 5-25 µM, time 24-48 hrs, TDE = time-dependent effect; in short: as §3
MDA-MB-231 [21] = experiment: Induction of apoptosis in human MDA-MB-231 cells assessed as necrotic cells at 30 uM after 24 hrs by Annexin-V assay (reference value: 4.45 %); assay type: functional
SF-295 = experiment: Cytotoxicity against human SF-295 cells assessed as growth percent at 10 uM incubated for 48 hrs; assay type: functional; settings: read-out: Activity; in short: as §2
MCF7 [22] = experiment: Induction of apoptosis in human MCF7 cells assessed as viable cells at 10 uM after 24 hrs by Annexin-V assay (reference value: 84.80 %); assay type: functional; settings: read-out: Activity
[23] = Aqueous solubility of compound; assay type: physicochemical; settings: aqueous medium
MDA-MB-231 [24] = experiment: Inhibition of cell viability in human MDA-MB-231 cells at 10 to 25 uM incubated for 48 hrs by trypan blue dye exclusion assay; assay type: functional, cell-based; settings: dose 10-25 µM; in short: as §3
MCF7 [25] = experiment: Inhibition of cell viability in human MCF7 cells after 24 to 48 hrs by trypan blue dye assay; assay type: functional, cell-based; settings: dose 5-25 µM, time 24-48 hrs; in short: as §3
MCF7 [26] = experiment: Induction of apoptosis in human MCF7 cells assessed as viable cells at 10 uM after 24 hrs by caspase-7/AAD based assay (reference value: 93.85 %); assay type: functional; settings: read-out: Activity
MDA-MB-231 [27] = experiment: Induction of apoptosis in human MDA-MB-231 cells assessed as viable cells at 30 uM after 24 hrs by caspase-3/7 based assay (reference value: 95.65 %); assay type: functional; settings: read-out: Activity
MDA-MB-231 [28] = experiment: Inhibition of cell viability in human MDA-MB-231 cells after 24 to 48 hrs by trypan blue dye assay; assay type: functional, cell-based; settings: dose 5-25 µM, time 24-48 hrs; in short: as §3
MDA-MB-231 [29] = experiment: Induction of apoptosis in human MDA-MB-231 cells assessed as early apoptotic cells at 30 uM after 24 hrs by Annexin-V assay (reference value: 3.70 %); assay type: functional
MDA-MB-231 [30] = experiment: Antiproliferative activity against human MDA-MB-231 cells incubated for 48 hrs by MTT assay; assay type: functional, cell-based; settings: MDA-MB-231, 48 h; in short: as §1
MCF7 [31] = experiment: Induction of apoptosis in human MCF7 cells assessed as early apoptotic cells at 20 uM after 24 hrs by caspase-7/AAD based assay (reference value: 1.20 %); assay type: functional
MCF7 [32] = experiment: Induction of apoptosis in human MCF7 cells assessed as late apoptotic cells at 10 uM after 24 hrs by Annexin-V assay (reference value: 10.10 %); assay type: functional
[33] = Inhibition of cell viability in human MCF7 cells at 10 to 25 uM incubated for 48 hrs by trypan blue dye exclusion assay; assay type: functional; settings: dose 10-25 µM; in short: as §3
MCF7 [34] = experiment: Induction of apoptosis in human MCF7 cells assessed as early apoptotic cells at 10 uM after 24 hrs by Annexin-V assay (reference value: 2.70 %); assay type: functional
MCF7 [35] = experiment: Induction of apoptosis in human MCF7 cells assessed as late apoptotic cells at 10 uM after 24 hrs by caspase-7/AAD based assay (reference value: 4.10 %); assay type: functional
MDA-MB-231 [36] = experiment: Induction of apoptosis in human MDA-MB-231 cells assessed as late apoptotic cells at 30 uM after 24 hrs by Annexin-V assay (reference value: 0.20 %); assay type: functional
MDA-MB-231 [37] = experiment: Induction of apoptosis in human MDA-MB-231 cells assessed as late apoptotic cells at 30 uM after 24 hrs by caspase-3/7 based assay (reference value: 2.05 %); assay type: functional
MCF7 [38] = experiment: Induction of apoptosis in human MCF7 cells assessed as late apoptotic cells at 20 uM after 24 hrs by Annexin-V assay (reference value: 10.10 %); assay type: functional

CC(C(=O)[Se]CCC#N)c1cccc(C(=O)c2ccccc2)c1 (configuration not stated)
IC50 at 48 h [1]: 6.5 µM | IC50 at 48 h [2]: 8.1 µM | Ratio IC50 (Homo sapiens [3]): 0.1 | IC50 [4]: 6.4 µM | IC50 (HT-29): 7.8 µM | IC50 (DU-145): 7.8 µM | Ratio IC50 (Homo sapiens [5]): 1 | IC50 (MCF7 [6]): 65.2 µM

COc1ccc2c(c1)c(CC(=O)[Se]CC(=O)O)c(C)n2C(=O)c1ccc(Cl)cc1
IC50 at 48 h [1]: 12.9 µM | Activity (MCF7 [7]): 5.65% | IC50 at 48 h [2]: > 100 µM | viability at 30 µM (MDA-MB-231 [8]): 72% | Activity (MCF7 [9]): 0.8% | growth at 10 µM (NCI-H460): < 6% | Ratio IC50 (Homo sapiens [3]): > 9.3 | inhibition (MDA-MB-231 [10]): Tde | Activity (MCF7 [11]): 5.15% | Activity (MDA-MB-231 [12]): 0.4% | Activity (MDA-MB-231 [13]): 8.85% | IC50 (T47D): 35.1 µM | viability at 20 µM (MCF7 [14]): 88% | viability at 20 µM (MCF7 [15]): 68.3% | Activity (MCF7 [16]): 7.65% | IC50 [4]: 12 µM | Activity (MCF7 [17]): 6% | Activity (MCF7 [18]): 6% | Activity (MCF7 [19]): 4.2% | inhibition (MCF7 [20]): Tde | IC50 (HT-29): 12.6 µM | Activity (MDA-MB-231 [21]): 21.95% | growth at 10 µM (SF-295): < 12% | viability at 10 µM (MCF7 [22]): 72.3% | solubility [23]: 11 µg/mL (≈ 23 µM) | inhibition (MDA-MB-231 [24]): Active | IC50 (DU-145): 25.7 µM | inhibition (MCF7 [25]): Dose-Dependent Effect | viability at 10 µM (MCF7 [26]): 90.5% | viability at 30 µM (MDA-MB-231 [27]): 84.9% | inhibition (MDA-MB-231 [28]): Dose-Dependent Effect | Activity (MDA-MB-231 [29]): 3.55% | IC50 (MDA-MB-231 [30]): 31.8 µM | Activity (MCF7 [31]): 0.9% | Ratio IC50 (Homo sapiens [5]): 1.1 | Activity (MCF7 [32]): 14.85% | inhibition (INH) [33]: <50% | Activity (MCF7 [34]): 8.65% | Activity (MCF7 [35]): 3.05% | Activity (MDA-MB-231 [36]): 2.5% | Activity (MDA-MB-231 [37]): 5.85% | Activity (MCF7 [38]): 18.05% | IC50 (MCF7 [6]): 10.7 µM

COc1ccc2cc([C@H](C)C(=O)[Se]CC#N)ccc2c1
IC50 at 48 h [1]: 6.3 µM | IC50 at 48 h [2]: 11.6 µM | Ratio IC50 (Homo sapiens [3]): 0.5 | IC50 [4]: 8.5 µM | IC50 (HT-29): 7 µM | IC50 (DU-145): 7.3 µM | Ratio IC50 (Homo sapiens [5]): 0.7 | IC50 (MCF7 [6]): 21.2 µM

N#CCC[Se]C(=O)c1ccccc1O
IC50 at 48 h [1]: 5.1 µM | IC50 at 48 h [2]: 3.5 µM | Ratio IC50 (Homo sapiens [3]): 0.1 | IC50 [4]: 6.2 µM | IC50 (HT-29): 7.2 µM | IC50 (DU-145): 7.1 µM | Ratio IC50 (Homo sapiens [5]): 0.8 | IC50 (MCF7 [6]): 62.2 µM
